Laboratory results reported in publication PMC2944037 (Environmental toxicology and chemistry / SETAC, 2010).
“Also recorded” adds a separate entry of the source. Where two headings read alike, the source gives them in different places.

Tests used:
[1] = tested on: hER; conditions: read-out: EC50, hER agonist; cited from earlier work
[2] = molecular target: alligator estrogen receptor alpha (aERα) (Alligator mississippiensis, UniProt Q765N7); test: Cell-free competitive binding assay with baculovirus-expressed recombinant aERα; design: species or system American alligator (Alligator mississippiensis); conditions: for RBA, Alligator: IC50 of 17β-estradiol / IC50 of compound × 100; for Binding classification for aERα: non-binder <50% E2 displaced, equivocal binder 50% or greater but <80%; for Binder class, Alligator: aERα, displacement of [3H]E2 at highest soluble concentration; for E2 displaced from aERα: maximum displacement of radiolabeled E2
[3] = tested on: aERα; test: CV1 transactivation assay with exogenous aERα; type: cell-based, American alligator (Alligator mississippiensis)
[4] = tested on: endogenous hERα and hERβ; test: T47D-KBluc transactivation assay; type: cell-based, human
Procedure, shortened: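 Stably transfected T47D reporter line (endogenous ERα/ERβ, 3×-ERE-TATA-Luc) was plated at 10,000 cells/well and dosed after overnight culture for 24 h. […] After PBS rinse and lysis, luciferase RLU was read with D-luciferin and converted to log fold induction. One-way ANOVA was applied. There were two independent experiments, four wells per treatment.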

[5] = molecular target: aERα; conditions: read-out: Dissociation constant (Kd) of aERα for E2; recombinant aERα; cited from earlier work
[6] = molecular target: T1, human estrogen receptor alpha (hERα) (Homo sapiens, UniProt P03372); test: Cell-free competitive binding assay with baculovirus-expressed recombinant hERα; conditions: for Binding classification for hERα: non-binder <50% E2 displaced, equivocal binder 50% or greater but <80%; for RBA, Human: IC50 of 17β-estradiol / IC50 of compound × 100; for Binder class, Human: hERα, displacement of [3H]E2 at highest soluble concentration; for E2 displaced from hERα: maximum displacement of radiolabeled E2
T1 sequence (P03372 1-595): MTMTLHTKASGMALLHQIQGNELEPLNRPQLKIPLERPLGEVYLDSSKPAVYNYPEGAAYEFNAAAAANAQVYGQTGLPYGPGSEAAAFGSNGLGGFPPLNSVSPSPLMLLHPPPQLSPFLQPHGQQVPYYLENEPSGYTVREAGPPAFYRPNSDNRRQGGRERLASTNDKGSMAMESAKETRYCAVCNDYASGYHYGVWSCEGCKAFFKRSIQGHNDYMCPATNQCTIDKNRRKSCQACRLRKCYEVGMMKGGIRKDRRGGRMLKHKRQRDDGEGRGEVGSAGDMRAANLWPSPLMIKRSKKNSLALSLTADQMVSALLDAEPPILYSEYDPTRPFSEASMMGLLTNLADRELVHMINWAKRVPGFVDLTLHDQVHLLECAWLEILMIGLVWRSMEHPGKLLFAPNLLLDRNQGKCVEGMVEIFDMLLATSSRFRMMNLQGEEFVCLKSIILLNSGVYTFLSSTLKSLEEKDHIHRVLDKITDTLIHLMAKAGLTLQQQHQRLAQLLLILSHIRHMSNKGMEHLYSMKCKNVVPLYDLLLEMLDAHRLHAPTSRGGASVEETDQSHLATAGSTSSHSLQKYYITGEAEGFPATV

[7] = tested on: alligator estrogen receptor (aER) derived from adult female alligator oviductal tissue; conditions: cited from earlier work
[8] = tested on: human MCF-7 cells; conditions: proliferation of human MCF-7 cells; cited from earlier work
[9] = tested on: human estrogen receptor (hER); conditions: cited from earlier work
[10] = tested on: alligator embryos; conditions: cited from earlier work
[11] = molecular target: hERα (Homo sapiens, UniProt P03372); test: CV1 transactivation assay with exogenous hERα; type: cell-based
[12] = tested on: CV1 cells; test: Cell distress observed in the CV1 transactivation assay; type: cell-based, monkey; conditions: 30 μM
[13] = tested on: T47D-KBluc cells; test: Cytotoxicity observed in the T47D-KBluc assay; type: cell-based, human; conditions: 30 μM

SMILES: OC(c1ccc(Cl)cc1)(c1ccccc1Cl)C(Cl)(Cl)Cl (racemic) [racemic (±) o,p′-dicofol, o,p′-dicofol]
- EC50 [1]: 4200 nM

SMILES: OC(c1ccc(Cl)cc1)(c1ccccc1Cl)C(Cl)(Cl)Cl (single isomer, unassigned; (-)) [(−) o,p′-dicofol, o,p′-dicofol]
- EC50 [1]: 510 nM

SMILES: C[C@]12CC[C@@H]3c4ccc(O)cc4CC[C@H]3[C@@H]1CC[C@@H]2O [17β-Estradiol, reference compound]
- RBA, Alligator [2]: 100
- Transcription of estrogen responsive gene with aERα ([3]; CV1 cells): induced transcription
- Transcriptional activation of estrogen-dependent reporter ([4]; T47D-KBluc cells): dose dependent transactivation
- Kd [5]: 0.44 ± 0.039 nM

SMILES: CCNc1nc(Cl)nc(NC(C)C)n1 [Atrazine]
- Binding to hERα ([6]; at concentrations up to 100 μM): not able to bind
- Binding classification for hERα [6]: not able to bind; also recorded: non-binders
- Binding to aERα ([2]; at concentrations up to 100 μM): not able to bind
- Binding classification for aERα [2]: not able to bind; also recorded: non-binders
- Binding to oviduct-derived aER [7]: able to bind
- Activity in the E-screen assay [8]: inactive
- Binding to hER [9]: do not bind
- Sex reversal ([10]; 33°C, stage 21, single topical egg exposure to 0.14, 1.40, or 14.0 ppm): no sex reversal at any concentration
- Gonadal aromatase activity ([10]; in ovo exposure): did alter gonadal aromatase activity
- Plasma E2 concentrations ([10]; in ovo exposure): not plasma E2 concentrations

SMILES: CC(C)(c1ccc(O)cc1)c1ccc(O)cc1 [Bisphenol A, reference compound]
- RBA, Human [6]: 0.05
- IC50 [2]: 1070 nM
- RBA, Alligator [2]: 0.07

SMILES: CCNc1nc(Cl)nc(NC(C)(C)C#N)n1 [Cyanazine, cyanazine]
- Binder class, Alligator [2]: NB (Non-binder: displaced less than 50% 17b-estradiol at the highest soluble concentration.)
- Activity in the E-screen assay [8]: inactive

SMILES: C[C@]12CC[C@@H]3c4ccc(O)cc4C[C@@H](CCCCCCCCC[S+]([O-])CCCC(F)(F)C(F)(F)F)[C@H]3[C@@H]1CC[C@@H]2O (stereo partly drawn) [ICI, ICI 182,780, reference compound]
- Effect of ICI on E2-elicited transcriptional activation ([3]; 1 μM ICI + 10 nM E2, data not shown): ablated
- Effect of ICI on E2-elicited transactivation ([4]; 1 μM ICI + 30 pM E2, data not shown): reversed

SMILES: CCc1cccc(CC)c1N(COC)C(=O)CCl [alachlor]
- Binding to oviduct-derived aER [7]: able to bind
- Activity in the E-screen assay [8]: inactive
- Binding to hER [9]: do not bind

SMILES: ClC1=C(Cl)C2(Cl)C3C(Cl)C(Cl)CC3C1(Cl)C2(Cl)Cl (stereo not drawn) [chlordane]
- Binding to oviduct-derived aER [7]: able to bind
- Activity in the E-screen assay [8]: inactive

SMILES: ClC1=C(Cl)[C@]2(Cl)[C@H]3[C@H]([C@H](Cl)C(Cl)[C@@H]3Cl)[C@@]1(Cl)C2(Cl)Cl (stereo partly drawn) [cis-Nonachlor]
- RBA, Human [6]: 0.003
- Binder class, Human [6]: EB (Equivocal binder: displaced greater than 50%, but less than 80% at the highest soluble concentration.)
- RBA, Alligator [2]: 0.006
- Binder class, Alligator [2]: EB (Equivocal binder: displaced greater than 50%, but less than 80% at the highest soluble concentration.)

SMILES: ClC1=C(Cl)C2(Cl)C3C(Cl)C=CC3C1(Cl)C2(Cl)Cl (stereo not drawn) [heptachlor]
- Binding to oviduct-derived aER [7]: able to bind
- Activity in the E-screen assay [8]: inactive

SMILES: Cl[C@H]1[C@H](Cl)[C@@H](Cl)[C@@H](Cl)[C@H](Cl)[C@H]1Cl [lindane]
- Activity in the E-screen assay [8]: inactive

SMILES: ClC(Cl)=C(c1ccc(Cl)cc1)c1ccccc1Cl [o,p′-DDE, 1-Chloro-2-[2,2-dichloro-1-(4-chlorophenyl)ethenyl]benzene]
- IC50 [6]: 219 µM
- RBA, Human [6]: 0.003
- Binder class, Human [6]: EB (Equivocal binder: displaced greater than 50%, but less than 80% at the highest soluble concentration.)
- Binding classification for hERα [6]: equivocal binders
- IC50 [2]: 85100 nM
- Binder class, Alligator [2]: EB (Equivocal binder: displaced greater than 50%, but less than 80% at the highest soluble concentration.)
- Binding classification for aERα [2]: equivocal binders

SMILES: Clc1ccc(C(c2ccccc2Cl)C(Cl)(Cl)Cl)cc1 (stereo not drawn) [o,p′-DDT, 1-Chloro-2-[2,2,2-trichloro-1-(4-chlorophenyl)ethyl]benzene]
- IC50 [2]: 977 nM
- RBA, Alligator [2]: 0.08

SMILES: Clc1ccc(C(c2ccc(Cl)cc2)C(Cl)Cl)cc1 [p,p′-DDD, 1-Chloro-4-[2,2-dichloro-1-(4-chlorophenyl)ethyl]benzene]
- Binder class, Human [6]: NB (Non-binder: displaced less than 50% 17b-estradiol at the highest soluble concentration.)
- Binding classification for hERα [6]: non-binders
- Binder class, Alligator [2]: NB (Non-binder: displaced less than 50% 17b-estradiol at the highest soluble concentration.)
- Binding classification for aERα [2]: non-binders

SMILES: ClC(Cl)=C(c1ccc(Cl)cc1)c1ccc(Cl)cc1 [p,p′-DDE, 1-Chloro-4-[2,2-dichloro-1-(4-chlorophenyl)ethenyl]benzene]
- Binder class, Human [6]: NB (Non-binder: displaced less than 50% 17b-estradiol at the highest soluble concentration.)
- E2 displaced from hERα [6]: ~0%
- Binding classification for hERα [6]: non-binders
- Binder class, Alligator [2]: NB (Non-binder: displaced less than 50% 17b-estradiol at the highest soluble concentration.)
- E2 displaced from aERα [2]: ~28%
- Binding classification for aERα [2]: non-binders
- Sex ratio ([10]; 100 ppb in ovo, 32°C (mixed sex ratio)): slight female sex bias
- Male to female sex reversal ([10]; 100 ppb in ovo, 33.5°C): no male to female sex reversal

SMILES: OC(c1ccc(Cl)cc1)(c1ccc(Cl)cc1)C(Cl)(Cl)Cl [p,p′-Dicofol, p,p′-dicofol]
- RBA, Human [6]: 0.001
- Binder class, Human [6]: EB (Equivocal binder: displaced greater than 50%, but less than 80% at the highest soluble concentration.)
- E2 displaced from hERα [6]: 58%
- Binding classification for hERα [6]: equivocal binder
- RBA, Alligator [2]: 0.02
- E2 displaced from aERα [2]: 83%
- IC50 ([2]; read-out: IC50 for aERα): 4000 nM
- Concentration eliciting maximal transactivation ([11]; CV1 assay, hERα): 10 µM
- Transcription of estrogen responsive gene with hERα ([11]; CV1 cells): induced transcription
- Concentration eliciting maximal transactivation ([3]; CV1 assay, aERα): 10 µM
- Transcription of estrogen responsive gene with aERα ([3]; CV1 cells): induced transcription
- EC50 ([3]; read-out: EC50, transcriptional activation through aERα, CV1 cells, 3x-ERE-TATA-Luc): 2800 nM
- Concentration eliciting maximal transactivation ([4]; T47D-KBluc assay): 10 µM
- Transcriptional activation of estrogen-dependent reporter ([4]; T47D-KBluc cells): dose-dependent increase
- EC50 ([4]; read-out: EC50, transcriptional activation through hER, T47D-KBluc cells): 1500 nM
- Cell distress (increase in detached cells) [12]: cell distress
- Cytotoxicity (cell detachment, cytopathology) [13]: toxic to the cells
- EC50 [1]: 1600 nM

SMILES: ClC1=C(Cl)[C@]2(Cl)[C@H]3[C@H]([C@H](Cl)C(Cl)[C@@H]3Cl)[C@@]1(Cl)C2(Cl)Cl (stereo partly drawn) [trans-Nonachlor]
- Binder class, Human [6]: NB (Non-binder: displaced less than 50% 17b-estradiol at the highest soluble concentration.)
- E2 displaced from hERα [6]: 48%
- Binding classification for hERα [6]: non-binder
- RBA, Alligator [2]: 0.005
- Binder class, Alligator [2]: EB (Equivocal binder: displaced greater than 50%, but less than 80% at the highest soluble concentration.)
- E2 displaced from aERα [2]: 68%
- Binding classification for aERα [2]: equivocal binder
